# According to ChEMBL document CHEMBL5352477, “Isoform selectivities of novel 4-hydroxycoumarin imines as inhibitors of myosin II” (Eur J Med Chem, 2023):
# Activity calls are given as the source filed them. The rule behind the calls is not given here.
# Experiments:
# [1] = Inhibition of full length chicken phosphorylated myosin 2 smooth muscle isoform derived from gizzard ATPase activity assessed as reduction in steady-state rabbit F-actin-activated Mg2+ ATPase activity incubated for 6 to 24 mins in presence of ATPase buffer at 7.0 containing Mgcl2 and ATP by fluorescence-based assay; type: tissue-based, Gallus gallus
# COS-7 [2] = test: Inhibition of Non-muscle myosin IIB in African green monkey COS-7 cells assessed as inhibition of cytokinesis by measuring increase in nuclei to cell ratio (N/C) at 40 uM incubated for 24 hrs by fluorescein-diacetate, Hoechst 33342 and propidium iodide staining based fluorescence microscopy relative to control; settings: Chlorocebus aethiops
# Outline: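 COS-7 cells (4,000/well) preincubated 24 h at 37 °C in 5% CO2, then exposed 24 h to 40 μM compound, final 1% DMSO. Media and 1% DMSO served as negative controls; para-aminoblebbistatin 20 μM and blebbistatin 10 μM as positive controls. Stained 10 min with FDA 6 μM, Hoechst 33342 10 μM and PI 4 μM, then imaged; N/C counted excluding PI-positive nuclei. Triplicate wells, ≥2 experiments, ≥600 cells per well.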
# [3] = Selectivity index, ratio of IC50 for inhibition of full length bovine cardiac muscle myosin II ATPase activity to IC50 for inhibition of full length rabbit skeletal muscle myosin II ATPase activity
# [4] = Inhibition of full length bovine Myosin-2 cardiac muscle isoform from left ventricle ATPase activity assessed as reduction in steady-state rabbit F-actin-activated Mg2+ ATPase activity incubated for 6 to 24 mins in presence of ATPase buffer at 7.0 containing Mgcl2 and ATP by fluorescence-based assay; parameters: species or system Bos taurus, Heart left ventricle
# [5] = Inhibition of full length rabbit myosin 2 skeletal muscle isoform derived from Psoas muscle ATPase activity assessed as reduction in steady-state rabbit F-actin-activated Mg2+ ATPase activity incubated for 6 to 24 mins in presence of ATPase buffer at 7.0 containing Mgcl2 and ATP by fluorescence-based assay; type: tissue-based, Oryctolagus cuniculus
# COS-7 [6] = test: Cytotoxicity against Green monkey COS-7 cells assessed as reduction in cell viability incubated for 24 hrs by MTT assay; type: toxicity, cell-based; settings: chlorocebus aethiops, cos-7, 24 h
# Outline: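 COS-7 cells seeded at 2.5 × 10^4 per well, grown 24 h at 37 °C in 5% CO2, then treated 24 h with 20, 40, 100 or 200 μM compound in media with 1% DMSO (4 wells each). MTT 1.2 mM in PBS for 2 h in the dark, lysis in 0.1% NP-40/isopropanol with HCl, A564 read; CC50 and CC90 taken as concentrations giving 50% and 90% loss of viability.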
# [7] = Kinetic solubility of the compound in 2.5% DMSO/PBS at pH 7.4 incubated for 1 hrs by nephelometry; type: physicochemical; settings: for solubility kinetic at 1 h: 2.5% DMSO/PBS, pH 7.4, read-out: Kinetic_solubility; for Kinetic_solubility: buffer, pH 7.4, 1 h
# Outline: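 DMSO stock (20 mM) added to PBS pH 7.4, then serially diluted in quadruplicate at a constant 2.5% DMSO. Plates shaken 2 min, incubated 1 h at 37 °C, shaken 3 min, and turbidity read by nephelometry; average blank subtracted.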
IC50 [1] [µM],SMILES,inhibition (COS-7 [2]),further results
≥ 100,C/C(=N\Cc1ccccn1)c1c(O)c2ccccc2oc1=O,inactive,
≥ 100,C/C(=N\Cc1cccnc1)c1c(O)c2ccccc2oc1=O,inactive,
≥ 100,C/C(=N\CC(C)C)c1c(O)c2ccccc2oc1=O,inactive,
≥ 100,CCC/N=C(\C)c1c(O)c2ccccc2oc1=O,inactive,
≥ 100,C/C(=N\Cc1ccncc1)c1c(O)c2ccccc2oc1=O,inactive,solubility kinetic at 1 h [7]: > 400 µM
≥ 100,CCCCCC/N=C(\C)c1c(O)c2ccccc2oc1=O,inactive,
≥ 100,C/C(=N\CCO)c1c(O)c2ccccc2oc1=O,inactive,
≥ 100,C/C(=N\Cc1cccc(C)c1)c1c(O)c2ccccc2oc1=O,inactive,
≥ 100,CCC(C)/N=C(\C)c1c(O)c2ccccc2[nH]c1=O (stereo unspecified),inactive,
≥ 100,C/C(=N\CCCO)c1c(O)c2ccccc2oc1=O,inactive,
≥ 100,C/C(=N\C(C)C)c1c(O)c2ccccc2oc1=O,inactive,
≥ 100,COCCC/N=C(\C)c1c(O)c2ccccc2oc1=O,inactive,Ratio IC50 [3]: 3.5; IC50 [4]: 38 µM; IC50 [5]: 11 µM; CC10 (COS-7 [6]): 339 µM; CC50 (COS-7 [6]): > 1000 µM
≥ 100,COc1cccc(C/N=C(\C)c2c(O)c3ccccc3oc2=O)c1,inactive,Ratio IC50 [3]: 0.5; IC50 [4]: 4.4 µM; IC50 [5]: 9.1 µM; CC10 (COS-7 [6]): 39 µM; CC50 (COS-7 [6]): > 200 µM
≥ 100,CCCCC/N=C(\C)c1c(O)c2ccccc2oc1=O,inactive,
≥ 100,CCC(C)/N=C(\C)c1c(O)c2ccccc2oc1=O (stereo unspecified),inactive,
≥ 100,C/C(=N\C(C)C)c1c(O)c2ccccc2[nH]c1=O,inactive,
≥ 100,C/C(=N\Cc1ccccc1C)c1c(O)c2ccccc2oc1=O,inactive,
≥ 100,CCOCC/N=C(\C)c1c(O)c2ccccc2oc1=O,inactive,Ratio IC50 [3]: 1.3; IC50 [4]: 24 µM; IC50 [5]: 19 µM; CC10 (COS-7 [6]): 184 µM; CC50 (COS-7 [6]): > 1000 µM
≥ 100,C/C(=N\Cc1ccc(C)cc1)c1c(O)c2ccccc2oc1=O,inactive,
≥ 100,COCC/N=C(\C)c1c(O)c2ccccc2oc1=O,inactive,Ratio IC50 [3]: 0.6; IC50 [4]: 52 µM; IC50 [5]: 90 µM; CC10 (COS-7 [6]): 286 µM; CC50 (COS-7 [6]): > 200 µM

# The next lines start with the compound.
SMILES,IC50 [1] [µM],inhibition (COS-7 [2]),further results
C/C(=N\Cc1ccccc1)c1c(O)c2ccccc2[nH]c1=O,≥ 100,inactive,
CCC/N=C(\C)c1c(O)c2ccccc2[nH]c1=O,≥ 100,inactive,
C/C(=N\Cc1ccccc1)c1c(O)c2cc([N+](=O)[O-])ccc2oc1=O,≥ 100,inactive,
CCCCC/N=C(\C)c1c(O)c2ccccc2[nH]c1=O,≥ 100,inactive,
CCOCCC/N=C/c1c(O)c2ccccc2oc1=O,≥ 100,inactive,Ratio IC50 [3]: > 30; IC50 [4]: ≥ 100 µM; IC50 [5]: 3.3 µM; CC10 (COS-7 [6]): 135 µM; CC50 (COS-7 [6]): > 1000 µM
CCCC/N=C(\C)c1c(O)c2ccccc2[nH]c1=O,≥ 100,inactive,
CCCC/N=C(\C)C1C(=O)Oc2ccccc2C1=O (stereo unspecified),≥ 100,inactive,solubility kinetic at 1 h [7]: 607 µM
C/C(=N\CCO)c1c(O)c2ccccc2[nH]c1=O,≥ 100,inactive,
C/C(=N\Cc1ccccc1)c1c(O)c2ccccc2n(C)c1=O,≥ 100,inactive,
C/C(=N\CCCOCc1ccc2c(c1)OCO2)c1c(O)c2ccccc2oc1=O,≥ 100,inactive,IC50 [4]: ≥ 100 µM; IC50 [5]: 29 µM; CC10 (COS-7 [6]): 110 µM; CC50 (COS-7 [6]): > 200 µM; Kinetic_solubility [7]: 122 µM
COc1cc(/C=C/C(=O)c2c(O)c3ccccc3oc2=O)ccc1O,≥ 100,inactive,IC50 [4]: ≥ 100 µM; IC50 [5]: ≥ 100 µM
CCCCN(CCC/N=C(\C)c1c(O)c2ccccc2oc1=O)Cc1cccc(OC)c1,≥ 100,inactive,IC50 [4]: ≥ 100 µM; IC50 [5]: ≥ 100 µM
CC/N=C(\C)C1C(=O)Oc2ccccc2C1=O (stereo unspecified),≥ 100,inactive,
COCCOCCOCCC/N=C(\C)c1c(O)c2ccccc2oc1=O,≥ 100,inactive,IC50 [4]: ≥ 100 µM; IC50 [5]: ≥ 100 µM
C/N=C(\C)C1C(=O)Oc2ccccc2C1=O (stereo unspecified),≥ 100,inactive,
Cc1ccc2c(c1)C(=O)[C@]1(O)CCN(c3ccccc3)C1=N2,≥ 100,inactive,
CC/C(=N\Cc1ccccc1)c1c(O)c2ccccc2oc1=O,≥ 100,inactive,
CC(=N)C1C(=O)Oc2ccccc2C1=O (stereo unspecified),≥ 100,inactive,
CCCCC/N=C(\C)c1c(O)c2cc([N+](=O)[O-])ccc2oc1=O,≥ 100,inactive,
C/C(=N\CC(C)C)c1c(O)c2ccccc2[nH]c1=O,≥ 100,inactive,
COc1ccc(C/N=C(\C)c2c(O)c3ccccc3oc2=O)cc1,≥ 100,inactive,Ratio IC50 [3]: 3.4; IC50 [4]: 5.4 µM; IC50 [5]: 1.6 µM; CC10 (COS-7 [6]): 36 µM; CC50 (COS-7 [6]): > 200 µM
CCC/C(=N\Cc1ccccc1)c1c(O)c2ccccc2oc1=O,≥ 100,inactive,
Cc1ccc2c(c1)C(=O)[C@]1(O)CCN(c3ccc(N)cc3)C1=N2,≥ 100,,
C/C(=N\OCc1ccccc1)c1c(O)c2ccccc2oc1=O,≥ 100,inactive,
C/C(=N\Nc1ccccc1)c1c(O)c2ccccc2oc1=O,≥ 100,inactive,
C/C(=N\CC1CCCCC1)c1c(O)c2ccccc2[nH]c1=O,≥ 100,inactive,
COc1ccc(COCCC/N=C(\C)c2c(O)c3ccccc3oc2=O)cc1,≥ 100,inactive,IC50 [4]: ≥ 100 µM; IC50 [5]: 50 µM; CC10 (COS-7 [6]): 46 µM; CC50 (COS-7 [6]): > 200 µM; Kinetic_solubility [7]: 103 µM
